In ChEMBL document CHEMBL1126147 (J Med Chem, 1992):
Active and inactive are the calls of the source. The rule behind the calls is not given here.

Columns and labels:
[1] = target: T1, Aldo-keto reductase family 1 member B1 (Homo sapiens, UniProt P15121); assay: In vitro inhibitory activity against aldose reductase isolated from human placenta
Rattus norvegicus [2] = assay: In vivo inhibition of sorbitol accumulation in the sciatic nerve in streptozotocin induced diabetic rat model at a concentration of 10 mg/kg; type: functional
Outline: (§1)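 Rats (n = 4) were made diabetic with a single iv dose of streptozotocin (86 mg/kg). Compound was given by oral gavage at 4, 7 and 24 h. Animals were killed at 27 h and sciatic nerve sorbitol measured. Percent inhibition is relative to untreated diabetic rats (n = 4), with significance by Student's t test (p < 0.05).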

Rattus norvegicus [3] = assay: In vivo inhibition of sorbitol accumulation in the sciatic nerve in streptozotocin induced diabetic rat model at a concentration of 100 mg/kg; type: functional; outline: as §1
Rattus norvegicus [4] = assay: In vivo inhibition of sorbitol accumulation in the sciatic nerve in streptozotocin induced diabetic rat model at a concentration of 25 mg/kg; NS=not significant; type: functional, organism-based; set-up: dose 25 mg/kg; outline: as §1
Rattus norvegicus [5] = assay: In vivo inhibition of sorbitol accumulation in the sciatic nerve in streptozotocin induced diabetic rat model at a concentration of 10 mg/kg; NS=not significant; type: functional, organism-based; set-up: dose 10 mg/kg; outline: as §1
Rattus norvegicus [6] = assay: In vivo inhibition of sorbitol accumulation in the sciatic nerve in streptozotocin induced diabetic rat model at a concentration of 25 mg/kg; type: functional; outline: as §1
[7] = target: T1, Aldo-keto reductase family 1 member B1; assay: In vitro inhibitory activity against aldose reductase isolated from human placenta at 10e-5 M
Outline: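 Aldose reductase purified from human placenta; DL-glyceraldehyde as substrate with NADPH as cofactor; enzyme inhibition measured in vitro.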

| SMILES | IC50 [1] [nM] | other results |
| --- | --- | --- |
| O=C(O)Cc1nn(Cc2nc3cc(Cl)ccc3o2)c(=O)c2ccccc12 | 78 | inhibition in vivo at 10 mg/kg (Rattus norvegicus [2]): 72% |
| O=C(O)Cc1nn(Cc2cc3c(Cl)cccc3s2)c(=O)c2ccccc12 | 110 | – |
| O=C(O)Cc1nn(CC(=O)Nc2cc(C(F)(F)F)ccc2Br)c(=O)c2ccccc12 | 28 | – |
| O=C(O)Cc1nn(C/C(S)=N/c2cccc(Cl)c2)c(=O)c2ccccc12 | 50 | – |
| O=C(O)Cc1nn(Cc2cc3cc(Cl)ccc3s2)c(=O)c2ccccc12 | 250 | – |
| O=C(O)Cc1nn(Cc2cc3cc(Cl)ccc3o2)c(=O)c2ccccc12 | 150 | – |
| O=C(O)Cc1nn(CC(=O)Nc2ccccc2Cl)c(=O)c2ccccc12 | 430 | – |
| O=C(O)Cc1nn(CC(=S)Nc2cc(C(F)(F)F)ccc2Br)c(=O)c2ccccc12 | 200 | – |
| O=C(O)Cc1nn(Cc2csc(-c3ccccc3)n2)c(=O)c2ccccc12 | 8200 | – |
| O=C(O)Cc1nn(Cc2cc3cccnc3s2)c(=O)c2ccccc12 | 420 | inhibition (Rattus norvegicus [4]): inactive |
| O=C(O)Cc1nn(CC(=O)Nc2cc(C(F)(F)F)cc(C(F)(F)F)c2)c(=O)c2ccccc12 | 1100 | – |
| O=C(O)Cc1nn(C/C(S)=N/c2cccc(C(F)(F)F)c2)c(=O)c2ccccc12 | 52 | – |
| O=C(O)Cc1nn(Cc2snc3ccccc23)c(=O)c2ccccc12 | 720 | – |
| O=C(O)Cc1nn(Cc2cc3cc([N+](=O)[O-])ccc3s2)c(=O)c2ccccc12 | 2200 | inhibition (Rattus norvegicus [5]): inactive |
| O=C(O)Cc1nn(CC(=O)Nc2cc(F)cc(F)c2O)c(=O)c2ccccc12 | 170 | – |
| O=C(O)Cc1nn(CC(=O)Nc2ccccc2C(F)(F)F)c(=O)c2ccccc12 | 5900 | – |
| O=C(O)Cc1nn(CC(=O)Nc2ccc(Cl)cc2)c(=O)c2ccccc12 | 440 | – |
| O=C(O)Cc1nn(Cc2cc3cc(Br)ccc3s2)c(=O)c2ccccc12 | 1000 | – |
| O=C(O)Cc1nn(Cc2nc3cc(-c4ccccc4)ccc3o2)c(=O)c2ccccc12 | 6100 | – |
| O=C(O)Cc1nn(CC(=O)Nc2cccc(C(F)(F)F)c2)c(=O)c2ccccc12 | 19 | – |
| O=C(O)Cc1nn(Cc2cn3ccc(Cl)cc3n2)c(=O)c2ccccc12 | 37 | – |

| SMILES | IC50 [1] [nM] | other results |
| --- | --- | --- |
| O=C(O)Cc1nn(CC(=O)Nc2ccc(C(F)(F)F)cc2)c(=O)c2ccccc12 | 2100 | – |
| O=C(O)Cc1nn(Cc2nc(-c3ccccc3)c(-c3ccccc3)o2)c(=O)c2ccccc12 | 4500 | – |
| O=C(O)Cc1nn(Cc2nc3cc(Cl)cc(Cl)c3o2)c(=O)c2ccccc12 | 32 | inhibition in vivo at 10 mg/kg (Rattus norvegicus [2]): 63% |
| O=C(O)Cc1nn(Cc2cc(-c3ccccc3)ns2)c(=O)c2ccccc12 | 670 | – |
| O=C(O)Cc1nn(CC(=O)Nc2ccccc2)c(=O)c2ccccc12 | 4900 | – |
| O=C(O)Cc1nn(Cc2nc(-c3ccccc3)cs2)c(=O)c2ccccc12 | 34 | – |
| O=C(O)Cc1nn(CC(=O)Nc2cc(C(F)(F)F)cc(C(F)(F)F)c2Br)c(=O)c2ccccc12 | 2200 | – |
| O=C(O)Cc1nn(Cc2nc3ccc(Br)cc3o2)c(=O)c2ccccc12 | 540 | – |
| O=C(O)Cc1nn(Cc2ccc3ccccc3n2)c(=O)c2ccccc12 | 59000 | – |
| O=C(O)Cc1nn(Cc2cc3cc(F)ccc3s2)c(=O)c2ccccc12 | 150 | inhibition in vivo at 25 mg/kg (Rattus norvegicus [6]): 49% |
| O=C(O)Cc1nn(CC(=O)Nc2cccc(F)c2)c(=O)c2ccccc12 | 22 | – |
| O=C(O)Cc1nn(Cc2nc3cc(C(F)(F)F)ccc3o2)c(=O)c2ccccc12 | 31 | inhibition in vivo at 10 mg/kg (Rattus norvegicus [2]): 32% |
| O=C(O)Cc1nn(CC(=O)Nc2cccc(Cl)c2)c(=O)c2ccccc12 | 13 | – |
| O=C(O)Cc1nn(Cc2nc3cc(Br)ccc3o2)c(=O)c2ccccc12 | 27 | inhibition in vivo at 10 mg/kg (Rattus norvegicus [2]): 67% |
| COc1cc(NC(=O)Cn2nc(CC(=O)O)c3ccccc3c2=O)cc(OC)c1OC | – | inhibition [7]: 20% |
| O=C(O)Cc1nn(Cc2cc3ccccc3[nH]2)c(=O)c2ccccc12 | 870 | – |
| O=C(O)Cc1nn(Cc2nc3cc(C(F)(F)F)ccc3s2)c(=O)c2ccccc12 [ZOPOLRESTAT] | – | inhibition in vivo at 10 mg/kg (Rattus norvegicus [2]): 80% |
| O=C(O)Cc1nn(CC(=O)Nc2cc(C(F)(F)F)ccc2O)c(=O)c2ccccc12 | 200 | – |
| O=C(O)Cc1nn(Cc2csnc2-c2ccccc2)c(=O)c2ccccc12 | 10000 | – |
| O=C(O)Cc1nn(Cc2nc3cc(F)cc(F)c3o2)c(=O)c2ccccc12 | 3.2 | inhibition in vivo at 10 mg/kg (Rattus norvegicus [2]): 78% |

Further lines, with some results ahead:

| IC50 [1] [nM] | SMILES | other results |
| --- | --- | --- |
| 240 | O=C(O)Cc1nn(Cc2nc(-c3c(F)cccc3Cl)no2)c(=O)c2ccccc12 | – |
| 3200 | O=C(O)Cc1nn(Cc2nc(-c3ccccc3)co2)c(=O)c2ccccc12 | – |
| 89 | O=C(O)Cc1nn(Cc2nc3ccccc3o2)c(=O)c2ccccc12 | – |
| 120 | O=C(O)Cc1nn(Cc2cc3ccccc3s2)c(=O)c2ccccc12 | inhibition in vivo at 100 mg/kg (Rattus norvegicus [3]): 77% |
| 660 | O=C(O)Cc1nn(Cc2ncc(-c3ccccc3)o2)c(=O)c2ccccc12 | – |
| 160 | O=C(O)Cc1nn(Cc2nc(-c3ccccc3)no2)c(=O)c2ccccc12 | – |
| 2200 | O=C(O)Cc1nn(Cc2nc(-c3ccccc3)ns2)c(=O)c2ccccc12 | – |
| 630 | O=C(O)Cc1nn(Cc2nc(-c3ccc(F)cc3F)no2)c(=O)c2ccccc12 | inhibition in vivo at 25 mg/kg (Rattus norvegicus [6]): 46% |
| 220 | O=C(O)Cc1nn(Cc2nc(-c3ccccc3C(F)(F)F)no2)c(=O)c2ccccc12 | inhibition in vivo at 25 mg/kg (Rattus norvegicus [6]): 60% |
| 23 | O=C(O)Cc1nn(Cc2nc(-c3ccccc3Cl)no2)c(=O)c2ccccc12 | inhibition (Rattus norvegicus [5]): inactive; inhibition in vivo at 25 mg/kg (Rattus norvegicus [6]): 75% |
| 1100 | O=C(O)Cc1nn(Cc2nc(-c3ccccc3Cl)ns2)c(=O)c2ccccc12 | – |
| 460 | O=C(O)Cc1nn(Cc2csc(-c3ccccc3F)n2)c(=O)c2ccccc12 | – |
| 28 | O=C(O)Cc1nn(Cc2noc(-c3ccccc3Cl)n2)c(=O)c2ccccc12 | – |
| 156 | O=C(O)Cc1nn(Cc2nc(-c3ccccn3)no2)c(=O)c2ccccc12 | inhibition (Rattus norvegicus [5]): inactive |
| 4600 | O=C(O)Cc1nn(Cc2nc(-c3ccc(Br)cc3)no2)c(=O)c2ccccc12 | – |
| 3100 | O=C(O)Cc1nn(Cc2nnc(-c3ccccc3)o2)c(=O)c2ccccc12 | – |
| 19 | O=C(O)Cc1nn(Cc2nc(-c3cccc(F)c3F)no2)c(=O)c2ccccc12 | inhibition in vivo at 25 mg/kg (Rattus norvegicus [6]): 89% |
| 3000 | O=C(O)Cc1nn(Cc2nc3cc4ccccc4cc3o2)c(=O)c2ccccc12 | – |
| 6.5 | O=C(O)Cc1nn(Cc2nc(-c3ccccc3Br)no2)c(=O)c2ccccc12 | inhibition in vivo at 10 mg/kg (Rattus norvegicus [2]): 27% |
| < 10 | O=C(O)Cc1nn(Cc2nc(-c3ccccc3F)no2)c(=O)c2ccccc12 | inhibition in vivo at 25 mg/kg (Rattus norvegicus [6]): 69% |
| 64 | Cc1ccccc1-c1noc(Cn2nc(CC(=O)O)c3ccccc3c2=O)n1 | inhibition (Rattus norvegicus [5]): inactive |
| 4200 | Cn1c(Cn2nc(CC(=O)O)c3ccccc3c2=O)nc2ccccc21 | – |
| 470 | O=C(O)Cc1nn(Cc2noc(-c3ccccc3C(F)(F)F)n2)c(=O)c2ccccc12 | – |
| 470 | COc1ccccc1-c1noc(Cn2nc(CC(=O)O)c3ccccc3c2=O)n1 | inhibition (Rattus norvegicus [4]): inactive |
